# Published values of several laboratories.
# Target: Tyrosine-protein kinase HCK (HCK, Homo sapiens, UniProt P08631)
SMILES,test,conditions,endpoint,result
Cn1cc(-c2cc(F)cc(N3CCn4c(cc5c4CCCC5)C3=O)c2CO)cc(Nc2ccc(N3CCN(C4COC4)CC3)cn2)c1=O,"enzyme activity, inhibitor",0.1 µM,inhibition,9%
COc1ncccc1-c1cnn2ccc(N3CCN(C(=O)OC(C)C)CC3)nc12,"binding, competition with immobilised ligand",1 µM,remaining binding,60%
COc1cc(Nc2ncc(F)c(Nc3ccc4c(n3)NC(=O)C(C)(C)O4)n2)cc(OC)c1OC,"binding, competition with immobilised ligand",10 µM,inhibition,98%
Cn1cc(-c2cccc(N3CCc4c(sc5c4CC(C)(C)C5)C3=O)c2CO)cc(Nc2ccncn2)c1=O,"enzyme activity, inhibitor",1 µM,inhibition,6%
O=c1[nH]c2ccccc2n1C1CCN(Cc2ccc(-c3[nH]c4cc5ncnc5cc4nc3-c3ccccc3)cc2)CC1,cell-free assay,0.5 µM,remaining signal,99.6%
Cn1cncc1[C@@](O)(COc1ccc(C#N)cc1-c1ccc(OC(F)(F)F)cc1)c1ccc(C#N)cc1,"cell-free assay, competition with immobilised ligand",1 µM,remaining binding,100%
Nc1ncc(-c2nc(N3CCOCC3)nc(N3CCOCC3)n2)c(C(F)F)n1,"binding, competition with immobilised ligand",10 µM,remaining binding,77%
CC(C)(C)c1cc(C=C(C#N)C#N)cc(Br)c1O,"enzyme activity, inhibitor",0.5 µM,remaining activity,66.1%
N#CC1(c2ccccn2)CCN(Cc2cc(C(=O)O)c(=O)n3ccccc23)CC1,"cell-free assay, competition with immobilised ligand",1 µM,remaining binding,100%
Cc1nn(C)cc1-c1nc2c(N3CCN(Cc4ccc(Cl)cc4)CC3)c(Cl)cnc2[nH]1,"binding, competition with immobilised ligand",1 µM,remaining binding,100%
